Compounds with a hit are over-represented: about 2.6% of the library has one in this group of screens.
UCH37 DUB inh = blocks the human deubiquitinase UCH37; Q9Y5K5; inhibition, % (test concentration not listed); 330,000 tested, 0.33% active; AID 588478; purified proteasome/UCH37, Ub-AMC cleavage fluorescence;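 active = mean inhibition over replicate wells above about 20%, limit read from the data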
Target sequence (Q9Y5K5 whole entry, looked up): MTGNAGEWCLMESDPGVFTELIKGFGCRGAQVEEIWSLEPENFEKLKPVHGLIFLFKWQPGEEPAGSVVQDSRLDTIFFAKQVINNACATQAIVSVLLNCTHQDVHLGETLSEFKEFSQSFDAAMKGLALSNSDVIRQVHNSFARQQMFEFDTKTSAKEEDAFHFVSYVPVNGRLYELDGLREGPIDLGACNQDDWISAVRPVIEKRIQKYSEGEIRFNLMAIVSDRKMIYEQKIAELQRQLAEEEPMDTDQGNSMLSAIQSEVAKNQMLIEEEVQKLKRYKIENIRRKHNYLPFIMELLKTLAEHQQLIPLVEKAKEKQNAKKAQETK
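assay system = human UCH37 enzyme supplied as purified proteasome complex | amount = proteasome at 0.15 nM in the dispensed enzyme solution | schedule = 30 min compound-proteasome preincubation then 25 min substrate reaction, room temperature | measured by = fluorescence, ex 355 nm, em 460 nm | benchmarks = no-proteasome wells (full inhibition) and compound-free wells (no inhibition)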
SENP1 inh = SENP1 (human) catalytic domain inhibition | Q9P0U3 | recombinant SENP1 catalytic domain, CyPet-SUMO1-YPet FRET cleavage | inhibition, % at 10 µM | 360,000 tested, 0.21% active | AID 624204;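 active = inhibition at least 30% at 10 µM, raw YFP signal under a set limit, fluorescence ratio 0.5 to 1.5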
Target sequence (Q9P0U3 419-644 limits assumed): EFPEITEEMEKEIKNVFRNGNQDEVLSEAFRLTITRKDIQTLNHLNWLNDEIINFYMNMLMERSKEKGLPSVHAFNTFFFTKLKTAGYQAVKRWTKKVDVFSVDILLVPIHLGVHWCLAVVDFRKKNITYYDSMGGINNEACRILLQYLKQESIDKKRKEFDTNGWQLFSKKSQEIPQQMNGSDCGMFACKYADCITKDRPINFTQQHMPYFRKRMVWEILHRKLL
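Material: hSENP1 catalytic domain, recombinant; medium: Tris pH 8 with BME, BSA, NP40 and catalase; compound: single concentration of 10 µM compound, 0.5% DMSO final; technique: FRET read of cyan and yellow fluorescence; timing: 50 min enzyme reaction, room temperature, light-protected; reagent: SFCypet-SUMO1-SFYpet substrate at 25 nM; control set: no-enzyme low, enzyme-DMSO high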
SENP8 block-1 = inhibitors of human SENP8 protease. 330,000 tested, 1.2% active. AID 2540. purified SENP8, Z-RLRGG-aminoluciferin cleavage, luminescence. inhibition, % at 10 µM. Q96LD8; in the data active = inhibition above about 50%
SENP6 block = SENP6 protease inhibition; Recombinant SENP6 catalytic domain, aminoluciferin luminescence; inhibition, % at 10 µM; 330,000 tested, 1.8% active; Q9GZR1;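 active = inhibition above about 50% at the single tested dose, limit read from the data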
SENP7 inh = blocks the human protease SENP7. recombinant SENP7, Z-RLRGG-aminoluciferin luminescence, 40 min. inhibition, % at 5 µM. 330,000 tested, 1.5% active. Q9BQF6;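 active = inhibition above about 50% at the single test dose, limit read from the data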
SENP8 block-2 = SENP8 (human) protease inhibition. Q96LD8. recombinant SENP8, Nedd8 substrate fluorescence. inhibition, % at 20 µM. 360,000 tested, 0.64% active. AID 602440; in the data active = inhibition mostly above about 40%, no sharp cut-off; inactive = mostly below about 27%
SENP1 conf = confirmation of human SENP1 SUMO protease inhibitors | shares compounds with SENP1 inh | recombinant SENP1, CyPet-SUMO1-YPet FRET cleavage | inhibition, % at 10 µM | 520 tested, 34% active | AID 651678; in the data active = inhibition mostly above about 35%, no sharp cut-off; inactive = mostly below about 32%
SENP1 kinetic = SENP1 (human) inhibition, kinetic confirmation; shares compounds with SENP1 inh; recombinant SENP1, CyPet-SUMO1-YPet FRET kinetic cleavage; inhibition, % at 10 µM; 520 tested, 26% active; in the data active = inhibition mostly above about 32%, no sharp cut-off; inactive = mostly below about 29%
Of the large screens only hits and unclear results are named; the others gave an inactive call (follow-up assays come after a bar, where shown).

CCOC(=O)NC(=O)CSc1nc(C)cc(C(F)(F)F)c1C#N	SENP1 inh 39 | SENP1 conf inactive | SENP1 kinetic inactive
O=C1C=C(Nc2ccc(Cl)cc2)C(=O)N1c1ccc(Cl)cc1	SENP1 inh 34 | SENP1 conf 38 | SENP1 kinetic 37
CCOC(=O)c1sc2cc([N+](=O)[O-])cc(SCCO)c2c1N	SENP1 inh 50 | SENP1 conf inactive | SENP1 kinetic inactive
COC(=O)CSc1nc2cc(C)ccc2cc1C#N	SENP1 inh 62 | SENP1 conf inactive | SENP1 kinetic inactive
C=CCOc1ccccc1C=c1sc2nc(=O)c(C)nn2c1=O	none (no result: SENP1 inh, SENP8 block-1, SENP6 block, SENP7 inh, SENP8 block-2)
CCN1/C(=C\C=C2\C(=O)N(C)C(=S)N2C)Sc2ccccc21	SENP1 inh 37 | SENP1 conf inactive | SENP1 kinetic inactive
Cc1ccc(S(=O)(=O)CCSc2nc(C)cc(C(F)(F)F)c2C#N)cc1	SENP1 inh 72 | SENP1 conf inactive | SENP1 kinetic inactive
CC1CCCCC1NC(=O)C(Cc1ccccc1)NS(=O)(=O)c1cccs1 (stereo not drawn)	none
Cc1nc2ccc(NS(=O)(=O)c3c(F)cccc3F)cc2s1	SENP1 inh 52 | SENP1 conf inactive | SENP1 kinetic 25
CN1CCN(c2nc3ccccc3nc2C(C#N)S(=O)(=O)c2ccccc2)CC1 (stereo not drawn)	none (no result: SENP1 inh, SENP8 block-2)
O=C1C(=Cc2cccs2)C(=O)c2ccccc21	none
COc1ccc2nc(NC(=O)C3CCN(C(=O)c4ccco4)CC3)sc2c1	none
CN(C)c1cccc2c1C(=O)c1ccccc1C2=O	none
Cc1nn(-c2ccccc2)c(Cl)c1C=NNC(=O)c1ccnn1C	none (no result: SENP1 inh, SENP8 block-1, SENP6 block, SENP7 inh, SENP8 block-2)
COc1cccc(C=NNC(=O)c2nc(-c3ccccc3)cc(-c3ccccc3)n2)c1O	none (no result: SENP1 inh, SENP8 block-1, SENP6 block, SENP7 inh, SENP8 block-2)
CC(C)C(NC(=O)C12CC3CC(CC(C3)C1)C2)C(=O)N/N=C/C1=C(N2CCOCC2)C(=C\c2ccc([N+](=O)[O-])cc2)/CC1 (stereo not drawn)	SENP1 inh 75 (no result: UCH37 DUB inh) | SENP1 conf inactive | SENP1 kinetic inactive
CCOc1ccc(S(=O)(=O)/N=C(/Nc2ccc(OC)cc2)c2ccccc2)cc1	none
Fc1ccccc1COc1ccccc1C=NNc1nc(N2CCCC2)nc(N2CCCC2)n1	none (no result: SENP1 inh, SENP8 block-1, SENP6 block, SENP7 inh, SENP8 block-2)
CC(=NNC(=O)Cc1ccccc1)c1cccs1	none (no result: SENP1 inh, SENP8 block-1, SENP6 block, SENP7 inh, SENP8 block-2)
CCOc1cc([N+](=O)[O-])cc2c1C(=O)Nc1ccccc1O2	SENP1 inh 54 | SENP1 conf inactive | SENP1 kinetic inactive
COC(=O)C1=CC(C(=O)c2cccs2)=NN(c2ccc(OC)cc2)C1C(=O)OC (stereo not drawn)	SENP1 inh 61 | SENP1 conf 60 | SENP1 kinetic 39
CCOc1cc(C=NNC(=O)Cc2ccc(C(F)(F)F)cc2[N+](=O)[O-])ccc1O	none (no result: SENP1 inh, SENP8 block-1, SENP6 block, SENP7 inh, SENP8 block-2)
Oc1ccc(C=NN=C2c3ccccc3-c3ccccc32)c(O)c1	SENP1 inh 71 (no result: UCH37 DUB inh, SENP8 block-1, SENP6 block, SENP7 inh) | SENP1 conf 78 | SENP1 kinetic 51
CCOc1ccccc1N=Nc1c(C)[nH]n(C(N)=S)c1=O	SENP1 inh 48 | SENP1 conf inactive | SENP1 kinetic inactive
N#C/C(C(N)=O)=C1/SC(Cc2ccc(F)cc2)C(=O)N1c1ccccc1 (stereo not drawn)	SENP1 inh 70 | SENP1 conf inactive | SENP1 kinetic inactive
O=C(CSc1ccccn1)NN=Cc1cccc([N+](=O)[O-])c1	none (no result: SENP1 inh, SENP8 block-1, SENP6 block, SENP7 inh, SENP8 block-2)
N#C/C(=C\c1cccc2ccccc12)c1nn(-c2ccccc2)c(N)c1C#N	none (no result: SENP1 inh, SENP8 block-2)
Cc1coc(NC(=O)CSc2nc(-c3ccncc3)cc(C(F)(F)F)c2C#N)n1	SENP1 inh 66 | SENP1 conf 45 | SENP1 kinetic 28
C/C(C=NNC(=O)Cn1c(C)nc2ccccc21)=C\c1ccccc1	none (no result: SENP1 inh, SENP8 block-1, SENP6 block, SENP7 inh, SENP8 block-2)
CC(c1ccco1)N(C(=O)c1cccs1)c1ccccn1 (stereo not drawn)	SENP1 inh 30 | SENP1 conf inactive | SENP1 kinetic inactive
O=C(ON=Cc1cccc([N+](=O)[O-])c1)C1CC1	none (no result: SENP1 inh, SENP8 block-1, SENP6 block, SENP7 inh, SENP8 block-2)

Compound activity as filed in PubChem BioAssay.
